Source: PubChem
Compounds with a hit are over-represented: about 4.8% of the library has one in this group of screens.
PAFAH1B2 FP inh = PAFAH1B2 enzyme inhibitors, primary screen, biochemical, fluorescence polarization, human; recombinant PAFAH1B2, FP-rhodamine activity probe; 340,000 tested, 1.2% active; inhibition, % at 3.39 µM; AID 492953, 2010; Platelet-activating factor acetylhydrolase IB subunit alpha2 (Homo sapiens), P68402;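 active = inhibition above the mean of all tested compounds plus 3 SD, cut at about 24% in these data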;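 note: 0% = enzyme with DMSO and 100% = wells lacking PAFAH1B2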
Target sequence (P68402 whole entry, looked up): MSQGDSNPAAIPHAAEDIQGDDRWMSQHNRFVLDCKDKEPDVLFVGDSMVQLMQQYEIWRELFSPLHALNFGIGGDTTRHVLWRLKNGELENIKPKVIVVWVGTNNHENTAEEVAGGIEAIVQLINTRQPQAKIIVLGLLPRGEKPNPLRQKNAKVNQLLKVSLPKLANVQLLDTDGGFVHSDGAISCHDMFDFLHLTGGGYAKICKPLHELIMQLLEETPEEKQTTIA
PAFAH2 inh = PAFAH2 enzyme inhibitors, primary screen, biochemical, fluorescence polarization, human; Platelet-activating factor acetylhydrolase 2, cytoplasmic (Homo sapiens), Q99487; recombinant PAFAH2, FP-rhodamine activity probe; inhibition, % at 3.39 µM; 340,000 tested, 0.99% active;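 active = inhibition above the mean over all tested compounds plus 3 SD, cut at about 30% in these data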;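 note: inhibitors block probe labeling of enzyme so polarization drops; 0% = enzyme with DMSO and 100% = wells lacking PAFAH2 protein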
PAFAH1B3 FP inh = PAFAH1B3 enzyme inhibitors, primary screen, biochemical, fluorescence polarization, human; Platelet-activating factor acetylhydrolase IB subunit alpha1 (Homo sapiens), Q15102; recombinant PAFAH1B3, FP-rhodamine probe; inhibition, % at 3.39 µM; 340,000 tested, 0.28% active;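 active = inhibition above the screen-wide average of all tested compounds plus 3 SD, cut at about 25% in these data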;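 note: 0% = enzyme with DMSO only and 100% = wells lacking PAFAH1B3 protein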
GRIN3A LBD mod = binders of NR3A ligand-binding domain, primary screen, biophysical, differential scanning fluorimetry, uHTS; 340,000 tested, 2.5% active; NR3A LBD differential scanning fluorimetry, Tm shift; 0% = protein alone, 100% = glycine-bound protein; Glutamate receptor ionotropic, NMDA 3A (GRIN3A) ligand-binding domain; Tm shift relative to glycine control, % at 25 µM; AID 1259313, 2017;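 active = melting temperature shift of at least 10% of the positive control shift, at one fixed dose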
pPAFAH FP inh = pPAFAH enzyme inhibitors, primary screen, biochemical, fluorescence polarization, human; Platelet-activating factor acetylhydrolase (Homo sapiens), Q13093; inhibition, % at 3.39 µM; 330,000 tested, 1.5% active; recombinant pPAFAH, FP-rhodamine probe fluorescence polarization;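 active = inhibition above the mean inhibition across the screen plus 3 SD, cut at about 25% in these data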;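 note: inhibitors block binding of the rhodamine activity-based probe so polarization drops; 0% = enzyme with DMSO and 100% = wells lacking pPAFAH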
Target sequence (Q13093 whole entry, looked up): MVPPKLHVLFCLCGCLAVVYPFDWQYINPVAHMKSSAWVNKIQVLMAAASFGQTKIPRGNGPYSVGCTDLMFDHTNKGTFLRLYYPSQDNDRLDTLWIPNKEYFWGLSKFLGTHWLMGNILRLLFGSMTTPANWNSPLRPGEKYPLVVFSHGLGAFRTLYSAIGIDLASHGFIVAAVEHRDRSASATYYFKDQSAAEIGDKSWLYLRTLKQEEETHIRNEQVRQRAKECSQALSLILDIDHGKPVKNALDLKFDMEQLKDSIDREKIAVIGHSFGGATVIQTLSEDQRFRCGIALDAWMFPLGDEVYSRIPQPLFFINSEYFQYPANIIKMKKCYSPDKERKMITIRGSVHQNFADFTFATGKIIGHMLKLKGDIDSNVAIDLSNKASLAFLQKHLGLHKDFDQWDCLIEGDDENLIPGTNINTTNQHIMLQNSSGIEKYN
UCH37 DUB inh = inhibitors of human UCH37 deubiquitinase, primary screen, biochemical, Ub-AMC cleavage, fluorescence; purified proteasome/UCH37; inhibition, % (no concentration beside the values); 330,000 tested, 0.33% active; Ubiquitin carboxyl-terminal hydrolase isozyme L5 (Homo sapiens), Q9Y5K5;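 active = mean inhibition over replicate wells above about 20%, limit read from the data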;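 note: 0% = compound-free wells with enzyme and 100% = wells lacking proteasome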
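Test system – human UCH37 enzyme supplied as purified proteasome complex · Incubation – 30 min preincubation with enzyme, 25 min cleavage at room temperature · Detection – AMC fluorescence from Ub-AMC cleavage, excitation 355 nm, emission 460 nm · Benchmarks – no-proteasome wells (full inhibition) and compound-free wells (no inhibition)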
An asterisk follows results filed as active; i = inactive; nt = not tested or not shown.

SMILES	PAFAH1B2 FP inh	PAFAH2 inh	PAFAH1B3 FP inh	GRIN3A LBD mod	pPAFAH FP inh	UCH37 DUB inh
O=C(COC(=O)/C=C/c1ccc2c(c1)OCO2)Nc1ccc(S(=O)(=O)N2CCCC2)cc1	-2.2	-7.9	-7.3	-3.8	3.5	-12.6
O=C1[C@H](Cc2ccccc2)NCCCC[C@H](c2ccc(Cl)cc2)N1Cc1ccccc1	8.6	-2.5	10.5	10.1*	nt	1.3
CC1CCCC(NC(=O)CNC(=O)c2cccs2)C1C (stereo not given)	-1.0	-1.7	9.6	-1.9	-0.3	3.1
CCc1ccc(NC(=O)c2noc3c2CCCCC3)cc1	4.4	-2.9	9.9	1.7	-2.6	1.9
Nc1nonc1-n1nnc(C(=O)N/N=C/c2ccc(OCc3ccccc3F)cc2)c1CN1CCCCC1	-2.5	-17.2	6.5	15.7*	-2.3	nt
O=C(Nc1ccc(NC(=O)c2ccco2)cc1)c1ccc2c(c1)OCO2	-7.9	-21.0	-6.3	12.3*	-7.9	-2.2
Cc1ccc(OCC(=O)NNC(=O)c2ccc(NC(=O)C3CC3)cc2)c(C)c1	1.0	-2.4	3.3	28.4*	-0.6	1.3
COc1ccc(C(=O)NC(=S)Nc2ccc([N+](=O)[O-])cc2C)cc1OC	-5.1	-10.6	-6.1	28.5*	4.2	4.1
S=c1[nH]nc(-c2cccs2)n1N=Cc1cccs1	nt	nt	nt	nt	nt	7.3
N#CCCN(CCC#N)c1nncs1	0.5	-3.5	4.9	-1.8	5.9	6.1
CC1(C)Cc2c(C#N)c(N3CCN(C(=O)c4ccco4)CC3)nc(-c3ccco3)c2CS1	-3.0	17.0	1.7	-1.4	31.9*	-162.9
CCOC(=O)c1c2c3c(cccc3[nH]c1=O)C(=O)c1ccccc1-2	4.4	13.2	7.4	-0.5	-1.6	0.0
CC(NC(=O)CN1C(=O)NC(Cc2ccccc2)(Cc2ccccc2)C1=O)C12CC3CC(CC(C3)C1)C2 (stereo not given)	72.5*	10.1	-2.7	-2.2	7.5	5.1
C/C(Cl)=C\Cn1c(O)c(N=NC(N)=S)c2cc(Br)ccc21	9.1	5.1	5.9	-2.3	13.9	4.5
CC(=NNc1nc(C)cc(-c2ccccc2)n1)c1ccccc1	nt	nt	nt	nt	nt	3.2
CC(=NNC(=O)c1ccc(Cl)s1)c1cccnc1	nt	nt	nt	nt	nt	-1.3
Cc1cc(Cl)ccc1OC(C)C(=O)Nc1ccc(C(=O)Nc2ccccc2C(=O)O)cc1 (stereo not given)	-7.0	-34.2	-13.2	14.6*	-21.8	-0.5
O=C(CSc1nc2ccccc2s1)NNC(=O)Nc1ccc(Cl)c(Cl)c1	16.5	-6.5	1.8	25.5*	-2.0	1.0
Cc1cnc(SCc2ccc(Cl)cc2Cl)[nH]c1=O	27.4*	4.6	10.8	-6.7	6.5	1.9
CCCCc1ccc(NC(=S)NCc2cccs2)cc1	1.6	-5.1	4.2	11.2*	-1.0	6.5
CCOC(=O)c1sc(NC(=O)CSc2n[nH]c(-c3ccccc3)n2)c(C#N)c1C	-2.9	8.3	9.4	26.8*	11.4	nt
COc1cc(OC)cc(C(=O)NC(=S)Nc2ccc(NC(=O)c3ccco3)cc2)c1	-2.8	1.0	13.7	18.5*	5.4	6.6
CC(=O)Nc1cccc(-c2nc3ccc(NC(C)=O)cc3s2)c1	-0.2	-3.7	-8.1	16.1*	-4.2	i
CC(C)=CCC12Oc3cc(O)ccc3C1(O)Oc1cc(O)c([C@H]3C=C(C)CC(c4ccc(O)cc4O)[C@H]3C(=O)c3ccc(O)cc3O)c(O)c1C2=O (stereo not given in full)	nt	nt	nt	68.4*	14.2	3.4
C(/C=C/c1ccccc1)=NNc1nc(N2CCOCC2)nc(N2CCOCC2)n1	nt	nt	nt	nt	nt	2.2
SMILES	PAFAH1B2 FP inh	PAFAH2 inh	PAFAH1B3 FP inh	GRIN3A LBD mod	pPAFAH FP inh	UCH37 DUB inh
CCc1ccc(-c2cc(C(=O)NN=Cc3ccco3)[nH]n2)cc1	nt	nt	nt	nt	nt	-0.3
O=C(Nc1ccc(S(=O)(=O)N2CCCCCC2)cc1)c1[nH]ncc1[N+](=O)[O-]	6.9	3.8	3.6	nt	15.5	nt
COc1cc(C=Nn2cnc3c(sc4nc(C)cc(C)c43)c2=O)ccc1O	nt	nt	nt	nt	nt	2.2
CC(=O)Nc1ccc2nc(NC(=O)COc3ccc(C)cc3)sc2c1	1.4	-1.5	5.6	-0.6	2.2	3.4
O=C(COC(=O)Cc1ccc(Br)cc1)NC1CCCCCC1	27.3*	9.0	13.0	-0.5	26.8*	1.6
CC(=O)Nc1ccc(S(=O)(=O)N2CCC(C(=O)NCCc3ccc(Cl)cc3)CC2)cc1	27.4*	-0.5	0.5	-0.2	nt	2.6
CC(C)CC(=O)N1CCN(c2ccc(NC(=O)c3ccco3)cc2)CC1	0.1	-4.1	14.7	12.6*	1.5	5.9
OCCN(C=Nc1nc(-c2ccc(Br)cc2)cs1)CCO	nt	nt	nt	nt	nt	2.6
Cn1c(=O)c2c(nc(NN=Cc3cccnc3)n2Cc2ccccc2)n(C)c1=O	nt	nt	nt	nt	nt	10.1
N#Cc1c(-c2ccco2)nc(SCc2ccc(F)cc2)[nH]c1=O	8.9	4.3	7.7	-30.1	1.8	7.2
COCC(=O)Nc1ccc(OC)c(Cl)c1	0.2	-3.2	2.7	-1.0	5.1	2.4
N/C(=N\OC(=O)c1ccc(F)cc1)c1ccc(Br)cc1	1.9	-0.8	2.6	2.0	-4.7	-7.5
COc1cccc(NC(=O)Cn2nnc(C(=O)Nc3cc(Cl)ccc3OC)c2N)c1	3.0	-14.4	-10.2	24.6*	-5.5	-1.1
O=C(COC(=O)c1ccco1)c1ccccc1	2.8	7.2	16.6	-4.8	-0.7	1.0
CCN(CC)C(=O)CSc1nc(-c2cccs2)cc(-c2cccs2)c1C#N	1.7	-10.2	3.1	-1.4	3.5	-75.0
COc1ccc(Cl)cc1NC(=O)c1nnn(CC(=O)Nc2ccc3c(c2)OCO3)c1N	-9.7	-15.4	-14.2	20.3*	-13.1	-2.2
S=c1[nH]nc(-c2ccncc2)n1N=Cc1cn(-c2ccccc2)nc1-c1ccccc1	nt	nt	nt	nt	nt	3.9
CC(=O)Oc1ccc(C(C)=NN2CCN(Cc3ccc(C)cc3)CC2)cc1	nt	nt	nt	nt	nt	6.4
CCN(CCNC(=O)Nc1ccc(Cl)cc1)c1ccccc1	0.4	-0.9	-3.3	22.3*	4.5	2.8
Cc1cc(C)nc(N=C(N)Nc2cc([N+](=O)[O-])ccc2C)n1	nt	nt	nt	nt	nt	-1.2
CCN(CC(=O)Nc1ccc(NC(C)=O)cc1)C(=O)/C=C/c1cn(-c2ccccc2)nc1-c1ccc(C)cc1	-11.2	-42.5	-4.5	10.4*	0.3	-3.2
Nc1cc2c(cc1Cl)-c1ccccc1C2=NO	2.8	12.4	8.7	33.5*	nt	nt
CCOc1cc(C=NO)ccc1OCC(=O)Nc1cccc(C)c1	nt	nt	nt	nt	nt	-0.1
CCCOc1ccc(C(=O)NNC(=S)NC(=O)c2cc(-c3ccc(Cl)cc3)nc3ccccc23)cc1	1.0	-21.0	0.3	13.6*	20.5	2.4
